Activity calls are given as the source filed them. The rule behind the calls is not given here.
Experiments:
[1] = target: Serine/threonine-protein kinase 32C (Homo sapiens) (UniProt Q86UX6); assay: Inhibition of recombinant full-length human STK32C at 1 uM using casein as substrate measured after 120 mins in presence of [gamma33P]ATP by scintillation counting method relative to control
[2] = target: CDK6/cyclin D3 (Homo sapiens) (UniProt P30281+Q00534); assay: Inhibition of recombinant full-length human CDK6/cyclinD3 at 1 uM using Histone H1 as substrate measured after 40 mins in presence of [gamma33P]ATP by scintillation counting method relative to control; format: protein-complex assay
[3] = target: Misshapen-like kinase 1 (Homo sapiens) (UniProt Q8N4C8); assay: Inhibition of recombinant human MINK (1 to 310 recombinant) at 1 uM using myelin basic protein as substrate measured after 40 mins in presence of [gamma33P]ATP by scintillation counting method relative to control
[4] = target: Serine/threonine-protein kinase 32B (Homo sapiens) (UniProt Q9NY57); assay: Inhibition of recombinant full-length human STK32B at 1 uM using casein as substrate measured after 120 mins in presence of [gamma33P]ATP by scintillation counting method relative to control
[5] = target: Insulin receptor (Homo sapiens) (UniProt P06213); assay: Inhibition of recombinant human IR (1005 to 1310 residues) at 1 uM using KKSRGDYMTMQIG as substrate measured after 40 mins in presence of [gamma33P]ATP by scintillation counting method relative to control
[6] = target: Mitogen-activated protein kinase 14 (Homo sapiens) (UniProt Q16539); assay: Inhibition of recombinant full-length human SAPK2a at 1 uM using myelin basic protein as substrate measured after 40 mins in presence of [gamma33P]ATP by scintillation counting method relative to control
[7] = target: Dual specificity tyrosine-phosphorylation-regulated kinase 1A (Homo sapiens) (UniProt Q13627); assay: Inhibition of recombinant full-length human DYRK1A at 1 uM using RRRFRPASPLRGPPK as substrate measured after 40 mins in presence of [gamma33P]ATP by scintillation counting method relative to control
[8] = target: Calcium/calmodulin-dependent protein kinase type II subunit alpha (Homo sapiens) (UniProt Q9UQM7); assay: Inhibition of full-length recombinant human CaMK2 alpha at 1 uM using KKLNRTLSFAEPG as substrate measured after 40 mins in presence of [gamma33P]ATP by scintillation counting method relative to control
In short: (§1)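 Percent inhibition of kinase activity at a single compound concentration, measured by the outsourced Eurofins KinaseProfiler panel. Values are the mean of two independent experiments.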

[9] = target: Protein kinase C beta type (Homo sapiens) (UniProt P05771); assay: Inhibition of recombinant human PKCbeta2 (2 to end residues) at 1 uM using histone H1 as substrate measured after 40 mins in presence of [gamma33P]ATP by scintillation counting method relative to control
NCI-H1975 = assay: Antiproliferative activity against human NCI-H1975 cells assessed as inhibition of cell viability after 72 hrs by CCK-8 assay; format: functional, cell-based; conditions: NCI-H1975, 72 h
In short: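 Cells kept at 37 °C, 5% CO2 in DMEM or RPMI-1640 with 10% FBS and 1% penicillin/streptomycin, then seeded at 3000 cells/well (adherent) or 10,000 cells/well (suspension). Exposed to a range of concentrations for 72 h. CCK-8 added for 1-4 h before reading A450. […] Three independent experiments.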

[10] = target: Tyrosine-protein kinase JAK2 (Homo sapiens) (UniProt O60674); assay: Inhibition of recombinant human JAK2 (808 to end residues) at 1 uM using KTFCGTPEYLAPEVRREPRILSEEEQEMFRDFDYIADWC as substrate measured after 40 mins in presence of [gamma33P]ATP by scintillation counting method relative to control
Homo sapiens = species on record: Homo sapiens; assay: Inhibition of human Ros V2262A mutant (1883 to end residues) at 1 uM using KKKSPGEYVNIEFG as substrate measured after 40 mins in presence of [gamma33P]ATP by scintillation counting method relative to control; in short: as §1
[11] = system: Tyrosine-protein kinase ABL1 (Homo sapiens), P00519 [T315I]; assay: Inhibition of recombinant human ABL T315I mutant (27 to end residues) at 1 uM using EAIYAAPFAKKK as substrate measured after 40 mins in presence of [gamma33P]ATP by scintillation counting method relative to control
[12] = target: Ribosomal protein S6 kinase alpha-5 (Homo sapiens) (UniProt O75582); assay: Inhibition of recombinant human MSK1 (2 to end residues) at 1 uM using GRPRTSSFAEGKK as substrate measured after 40 mins in presence of [gamma33P]ATP by scintillation counting method relative to control
[13] = target: Ephrin type-B receptor 4 (Homo sapiens) (UniProt P54760); assay: Inhibition of recombinant human EphB4 (561 to end residues) at 1 uM using poly(Glu, Tyr) 4:1 as substrate measured after 40 mins in presence of [gamma33P]ATP by scintillation counting method relative to control
[14] = target: Macrophage-stimulating protein receptor (Homo sapiens) (UniProt Q04912); assay: Inhibition of human Ron (983 to end residues) at 1 uM using GGMEDIYFEFMGGKKK as substrate measured after 40 mins in presence of [gamma33P]ATP by scintillation counting method relative to control; in short: as §1
[15] = target: Protein kinase C theta type (Homo sapiens) (UniProt Q04759); assay: Inhibition of recombinant full-length human PKCtheta at 1 uM using histone H1as substrate measured after 40 mins in presence of [gamma33P]ATP by scintillation counting method relative to control
[16] = target: Mitogen-activated protein kinase 13 (Homo sapiens) (UniProt O15264); assay: Inhibition of recombinant full-length human SAPK4 at 1 uM using myelin basic protein as substrate measured after 40 mins in presence of [gamma33P]ATP by scintillation counting method relative to control
A549 = assay: Induction of apoptosis in human A549 cells after 48 hrs by AnnexinV-FITC staining-based flow cytometric analysis; format: functional, cell-based
[17] = target: Activin receptor type-1B (Homo sapiens) (UniProt P36896); assay: Inhibition of recombinant human ALK4 (150 to end residues) at 1 uM using casein as substrate measured after 40 mins in presence of [gamma33P]ATP by scintillation counting method relative to control
[18] = target: Mitogen-activated protein kinase kinase kinase 9 (Homo sapiens) (UniProt P80192); assay: Inhibition of recombinant human MLK1 (134 to 414 residues) at 1 uM using casein as substrate measured after 40 mins in presence of [gamma33P]ATP by scintillation counting method relative to control
[19] = target: Serine-protein kinase ATM (Homo sapiens) (UniProt Q13315); assay: Inhibition of recombinant full-length human ATM at 1 uM using GST-cMyc-p53 as substrate measured after 40 mins by ELISA relative to control
[20] = target: Cyclin-dependent kinase 9 (Homo sapiens) (UniProt P50750); conditions: 0.25 to 1 uM

Sequence of Calcium/calmodulin-dependent protein kinase type II subunit alpha (Homo sapiens) (Q9UQM7 whole entry): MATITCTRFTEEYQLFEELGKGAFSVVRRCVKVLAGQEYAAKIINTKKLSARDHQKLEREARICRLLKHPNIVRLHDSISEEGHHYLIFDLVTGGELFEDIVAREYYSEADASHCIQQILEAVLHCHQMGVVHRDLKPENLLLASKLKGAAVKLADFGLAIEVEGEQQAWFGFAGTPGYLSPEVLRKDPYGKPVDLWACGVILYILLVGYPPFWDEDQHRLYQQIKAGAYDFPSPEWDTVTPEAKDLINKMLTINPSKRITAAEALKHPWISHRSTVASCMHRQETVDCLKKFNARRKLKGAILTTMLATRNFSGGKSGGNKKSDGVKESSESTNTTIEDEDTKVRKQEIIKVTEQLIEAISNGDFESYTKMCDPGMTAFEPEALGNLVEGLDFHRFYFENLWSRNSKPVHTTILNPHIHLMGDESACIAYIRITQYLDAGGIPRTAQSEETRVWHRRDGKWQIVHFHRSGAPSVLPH
Sequence of Protein kinase C theta type (Homo sapiens) (Q04759 whole entry, looked up): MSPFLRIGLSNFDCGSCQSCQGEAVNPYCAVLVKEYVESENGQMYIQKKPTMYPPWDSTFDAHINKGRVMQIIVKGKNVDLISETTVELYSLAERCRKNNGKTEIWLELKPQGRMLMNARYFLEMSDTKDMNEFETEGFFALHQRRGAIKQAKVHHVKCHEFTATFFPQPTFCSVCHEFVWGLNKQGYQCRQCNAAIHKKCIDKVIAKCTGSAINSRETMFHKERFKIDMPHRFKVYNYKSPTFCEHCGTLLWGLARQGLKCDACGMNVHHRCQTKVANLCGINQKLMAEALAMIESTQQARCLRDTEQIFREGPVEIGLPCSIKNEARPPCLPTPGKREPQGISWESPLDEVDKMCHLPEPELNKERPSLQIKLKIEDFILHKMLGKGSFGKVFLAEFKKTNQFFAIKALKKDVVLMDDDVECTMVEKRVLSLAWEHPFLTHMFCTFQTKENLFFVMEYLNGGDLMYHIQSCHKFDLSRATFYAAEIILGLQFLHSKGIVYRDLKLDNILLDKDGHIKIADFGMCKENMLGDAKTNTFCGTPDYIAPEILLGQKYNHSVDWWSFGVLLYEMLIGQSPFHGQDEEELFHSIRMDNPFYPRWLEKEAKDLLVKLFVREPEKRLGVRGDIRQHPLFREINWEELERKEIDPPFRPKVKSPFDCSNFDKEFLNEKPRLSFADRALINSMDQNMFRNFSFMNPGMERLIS
Sequence of Serine/threonine-protein kinase 32C (Homo sapiens) (Q86UX6 whole entry): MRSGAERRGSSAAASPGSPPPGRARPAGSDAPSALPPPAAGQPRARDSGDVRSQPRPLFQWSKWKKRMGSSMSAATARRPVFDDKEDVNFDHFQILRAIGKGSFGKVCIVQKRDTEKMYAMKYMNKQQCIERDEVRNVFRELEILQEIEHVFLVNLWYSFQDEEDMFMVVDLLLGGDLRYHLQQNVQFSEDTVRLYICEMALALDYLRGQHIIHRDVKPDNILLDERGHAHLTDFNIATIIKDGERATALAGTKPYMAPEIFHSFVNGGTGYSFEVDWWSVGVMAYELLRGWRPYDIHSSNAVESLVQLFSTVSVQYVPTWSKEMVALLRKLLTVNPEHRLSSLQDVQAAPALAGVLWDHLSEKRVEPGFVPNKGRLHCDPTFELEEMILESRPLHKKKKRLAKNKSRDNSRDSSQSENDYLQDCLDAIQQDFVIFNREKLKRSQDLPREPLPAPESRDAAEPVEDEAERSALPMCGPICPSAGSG
Sequence of Ribosomal protein S6 kinase alpha-5 (Homo sapiens) (O75582 whole entry, looked up): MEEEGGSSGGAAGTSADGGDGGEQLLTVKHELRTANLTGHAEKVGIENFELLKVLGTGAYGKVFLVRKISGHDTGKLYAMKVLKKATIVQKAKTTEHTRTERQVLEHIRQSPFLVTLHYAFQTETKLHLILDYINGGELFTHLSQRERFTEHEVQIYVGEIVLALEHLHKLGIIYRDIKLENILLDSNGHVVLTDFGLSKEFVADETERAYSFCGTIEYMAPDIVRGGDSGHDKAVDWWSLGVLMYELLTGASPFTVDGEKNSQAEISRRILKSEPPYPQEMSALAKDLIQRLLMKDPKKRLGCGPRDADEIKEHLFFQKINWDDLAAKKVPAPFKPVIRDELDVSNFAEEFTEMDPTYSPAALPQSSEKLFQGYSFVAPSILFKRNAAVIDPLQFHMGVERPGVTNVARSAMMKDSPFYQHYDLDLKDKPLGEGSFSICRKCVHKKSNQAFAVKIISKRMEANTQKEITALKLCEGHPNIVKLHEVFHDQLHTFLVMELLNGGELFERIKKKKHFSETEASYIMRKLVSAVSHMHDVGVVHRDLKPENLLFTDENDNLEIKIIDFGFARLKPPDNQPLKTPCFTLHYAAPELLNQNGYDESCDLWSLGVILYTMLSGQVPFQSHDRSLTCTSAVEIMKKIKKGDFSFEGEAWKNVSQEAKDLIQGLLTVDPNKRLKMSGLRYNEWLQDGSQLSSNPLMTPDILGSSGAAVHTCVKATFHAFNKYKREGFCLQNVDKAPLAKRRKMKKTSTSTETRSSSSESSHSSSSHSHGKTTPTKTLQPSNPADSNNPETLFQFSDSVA
Sequence of Mitogen-activated protein kinase 13 (Homo sapiens) (O15264 whole entry): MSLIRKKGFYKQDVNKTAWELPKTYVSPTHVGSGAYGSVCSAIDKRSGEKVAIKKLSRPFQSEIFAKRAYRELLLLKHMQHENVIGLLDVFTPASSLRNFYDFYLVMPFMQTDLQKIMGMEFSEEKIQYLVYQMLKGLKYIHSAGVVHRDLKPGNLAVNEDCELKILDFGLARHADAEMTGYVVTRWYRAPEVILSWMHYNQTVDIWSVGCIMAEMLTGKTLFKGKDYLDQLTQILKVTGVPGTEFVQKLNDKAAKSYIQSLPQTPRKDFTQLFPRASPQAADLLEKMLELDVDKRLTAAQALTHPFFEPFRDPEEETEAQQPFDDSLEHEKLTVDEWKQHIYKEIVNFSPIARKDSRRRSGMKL
Sequence of Activin receptor type-1B (Homo sapiens) (P36896 whole entry, the tested form may be a part): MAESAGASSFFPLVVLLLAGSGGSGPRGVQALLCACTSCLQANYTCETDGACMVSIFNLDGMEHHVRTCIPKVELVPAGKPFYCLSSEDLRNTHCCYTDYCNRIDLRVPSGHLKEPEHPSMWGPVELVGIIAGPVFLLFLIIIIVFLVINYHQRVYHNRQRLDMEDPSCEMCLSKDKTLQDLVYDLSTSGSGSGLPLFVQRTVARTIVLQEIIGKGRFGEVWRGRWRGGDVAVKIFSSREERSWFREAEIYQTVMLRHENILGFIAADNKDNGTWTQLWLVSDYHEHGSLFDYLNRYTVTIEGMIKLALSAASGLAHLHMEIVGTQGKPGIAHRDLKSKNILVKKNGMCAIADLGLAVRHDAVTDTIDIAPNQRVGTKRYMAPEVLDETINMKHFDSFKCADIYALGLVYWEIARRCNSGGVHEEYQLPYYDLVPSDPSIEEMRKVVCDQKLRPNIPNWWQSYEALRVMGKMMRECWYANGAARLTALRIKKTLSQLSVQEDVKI
Sequence of Serine/threonine-protein kinase 32B (Homo sapiens) (Q9NY57 whole entry, the tested form may be a part): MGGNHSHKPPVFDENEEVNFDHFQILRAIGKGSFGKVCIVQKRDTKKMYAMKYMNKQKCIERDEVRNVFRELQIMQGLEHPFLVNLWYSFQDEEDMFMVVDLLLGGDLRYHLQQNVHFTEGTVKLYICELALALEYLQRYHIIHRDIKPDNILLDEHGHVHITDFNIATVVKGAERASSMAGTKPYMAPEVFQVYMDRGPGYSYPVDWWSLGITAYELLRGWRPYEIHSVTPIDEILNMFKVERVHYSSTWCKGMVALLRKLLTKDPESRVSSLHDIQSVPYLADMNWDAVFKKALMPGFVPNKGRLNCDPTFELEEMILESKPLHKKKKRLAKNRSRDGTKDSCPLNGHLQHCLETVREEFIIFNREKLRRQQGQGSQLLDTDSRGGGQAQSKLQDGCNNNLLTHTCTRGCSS
Sequence of Tyrosine-protein kinase JAK2 (Homo sapiens) (O60674 whole entry): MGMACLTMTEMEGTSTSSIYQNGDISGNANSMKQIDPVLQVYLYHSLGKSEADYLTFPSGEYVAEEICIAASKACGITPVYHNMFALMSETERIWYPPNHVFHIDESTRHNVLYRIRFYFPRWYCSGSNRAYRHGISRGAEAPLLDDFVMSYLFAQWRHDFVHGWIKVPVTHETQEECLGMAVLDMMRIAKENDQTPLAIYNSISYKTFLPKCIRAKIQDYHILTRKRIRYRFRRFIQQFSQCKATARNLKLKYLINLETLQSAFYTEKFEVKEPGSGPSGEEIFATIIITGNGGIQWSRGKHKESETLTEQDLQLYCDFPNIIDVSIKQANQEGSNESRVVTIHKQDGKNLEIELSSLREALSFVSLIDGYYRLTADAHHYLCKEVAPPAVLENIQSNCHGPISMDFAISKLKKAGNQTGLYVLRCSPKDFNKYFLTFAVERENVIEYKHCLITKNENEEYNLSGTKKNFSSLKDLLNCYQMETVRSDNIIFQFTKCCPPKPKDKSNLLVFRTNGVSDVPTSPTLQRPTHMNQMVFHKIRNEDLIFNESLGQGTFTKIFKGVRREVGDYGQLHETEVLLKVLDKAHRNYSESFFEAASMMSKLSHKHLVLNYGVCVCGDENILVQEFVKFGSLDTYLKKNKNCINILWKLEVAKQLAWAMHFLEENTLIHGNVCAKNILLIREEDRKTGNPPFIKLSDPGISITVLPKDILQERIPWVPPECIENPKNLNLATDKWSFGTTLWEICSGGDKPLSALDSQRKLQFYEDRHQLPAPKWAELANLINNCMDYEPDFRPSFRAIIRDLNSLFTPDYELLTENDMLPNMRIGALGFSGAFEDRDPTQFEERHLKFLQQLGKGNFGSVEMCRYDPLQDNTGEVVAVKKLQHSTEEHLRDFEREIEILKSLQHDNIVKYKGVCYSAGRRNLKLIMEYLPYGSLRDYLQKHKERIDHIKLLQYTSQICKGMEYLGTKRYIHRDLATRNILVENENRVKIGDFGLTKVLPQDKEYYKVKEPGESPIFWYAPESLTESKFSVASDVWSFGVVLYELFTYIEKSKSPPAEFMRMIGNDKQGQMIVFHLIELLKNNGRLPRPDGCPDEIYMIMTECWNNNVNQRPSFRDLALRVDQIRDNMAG

CN(C)C(=O)c1cc2cnc(Nc3ccc(NC(=O)CCCCCCCN=C=S)cc3)nc2n1C1CCCC1
inhibition [1]: 17% | inhibition [2]: 79% | inhibition [3]: 39% | inhibition [4]: 49% | inhibition [5]: -6% | inhibition [6]: 20% | inhibition [7]: 2% | inhibition [8]: 61% | inhibition [9]: 72% | IC50 (NCI-H1975): 837 nM | inhibition [10]: 4% | inhibition (Homo sapiens): 0% | inhibition [11]: 38% | inhibition [12]: 5% | inhibition [13]: -4% | inhibition [14]: 72% | inhibition [15]: 47% | inhibition [16]: 10% | Activity (A549): Dose-dependent effect | inhibition [17]: 3% | inhibition [18]: 34% | inhibition [19]: 6% | inhibition [20]: Active

— ChEMBL document CHEMBL4376814, “Novel cyclin-dependent kinase 9 (CDK9) inhibitor with suppression of cancer stemness activity against non-small-cell lung cancer” (Eur J Med Chem, 2019)
